28 compounds from ChEMBL document CHEMBL3792381, “Amine-free melanin-concentrating hormone receptor 1 antagonists: Novel 1-(1H-benzimidazol-6-yl)pyridin-2(1H)-one derivatives and design to avoid CYP3A4 time-dependent inhibition” (Bioorg Med Chem, 2016) can be followed below.

The target in data set [1] is Melanin-concentrating hormone receptor 1 (Rattus norvegicus, UniProt P97639). The data set is described as follows: Displacement of [125I]-MCH(4-19) from rat MCHR1 expressed in CHO cell membranes after 1 hr by liquid scintillation counting. An outline of the steps:
(§1)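 Membranes from CHO cells stably expressing human or rat MCHR1, prepared by homogenization and 100,000×g centrifugation, in 20 mM Tris-HCl pH 7.5 with 5 mM EDTA and protease inhibitors. Incubated with test compound and [125I]-MCH(4–19) for 1 h at room temperature. Filtered on PEI-treated GF/C filters and counted by scintillation. Nonspecific binding defined with cold MCH(1–19). IC50 from duplicate experiment.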
Background: Displacement assays read how much labelled ligand stays bound in the presence of the test substance.

The next data set concerns the target CYP3A4 (Homo sapiens, UniProt P08684). As to the kind of experiment: Time dependent inhibition of CYP3A4 in human liver microsomes assessed as conversion of testosterone to 6beta-hydroxytestosterone by measuring remaining activity at 30 uM by UPLC analysis in presence of NADPH generating system. The data set is classed as ADME. The note with it: read-out: Activity. A digest of the protocol: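 Single-point assay: test compound at 30 µM preincubated with human liver microsomes at 37 °C in phosphate buffer pH 7.4 with an NADPH-generating system. Residual CYP3A4 activity then measured as testosterone 6β-hydroxylation by UPLC. Percent remaining = activity with preincubation (% of DMSO control) over activity without preincubation; n = 2.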
Background: Liver microsomes are a subcellular fraction often used to study metabolism.

The target of data set [2] is T1, Melanin-concentrating hormone receptor 1 (Homo sapiens, UniProt Q99705). As to the kind of experiment: Displacement of [125I]-MCH(4 to 19) from human MCHR1 expressed in CHO cell membranes after 1 hr by liquid scintillation counting. A digest of the protocol:
as §1

Data set [3] has as its system Rattus norvegicus. The data set is described as follows: Antiobesity activity in DIO-F344/Jcl rat assessed as reduction in body weight at 1 mg/kg, po dosed for 2 weeks and measured every 2 or 3 days relative to vehicle control. The class given is functional. Set-up: scale not given: the % may be the effect or the level left. A digest of the protocol: (§2)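 Male DIO-F344 rats (41 weeks old), on high-fat diet D12451 from 5 weeks of age, singly housed, given powder high-fat diet, habituated to oral dosing with tap water, grouped by day-0 food intake and body weight. Oral gavage once daily, suspended in 0.5% methylcellulose at 2 mL/kg, 1–3 h before dark onset, for 2 weeks (n = 5 or 6). Body weight taken before dosing, expressed as % of initial. Food intake every 2 or 3 days. Vehicle-treated and sibutramine-treated groups included.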

Data set [4] deals with Rattus norvegicus. As to the kind of experiment: Anorectic effect in DIO-F344/Jcl rat assessed as cumulative food intake at 1 mg/kg, po dosed for 2 weeks and measured every 2 or 3 days relative to vehicle control. The class given is functional. A digest of the protocol:
as §2

The target in the next data set is Cytochrome P450 3A4 (Homo sapiens, UniProt P08684). As to the kind of experiment: Time dependent inhibition of CYP3A4 in human liver microsomes at 10 uM. The class given is ADME.
Data set [5] in a line: Total clearance in Sprague-Dawley rat plasma at 0.1 mg/kg, iv administered through cassette dosing by LC/MS/MS analysis. The data set is classed as ADME, organism-based. An outline of the steps:
(§3)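 Male SD rats (eight weeks old), fed, cassette-dosed iv at 0.1 mg/kg or orally at 1 mg/kg as a suspension in 0.5% methylcellulose; n = 3. Plasma obtained by centrifugation of blood, deproteinized with acetonitrile, and measured by LC/MS/MS. AUC covers 0–8 h. Bioavailability, total clearance and Vss are derived from the iv and po data.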

Data set [6] in a line: Solubility of compound at pH 6.8. The note with it: buffer. The data set is classed as physicochemical.
In data set [7] the test system is Rattus norvegicus. As to the kind of experiment: Anorectic effect in DIO-F344/Jcl rat assessed as inhibition of food intake at 10 mg/kg, po administered 2 hrs before onset of dark period for 2 days. The class given is functional. Details: scale not given: the % may be the effect or the level left. An outline of the steps:
(§4)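 Male DIO-F344/Jcl rats, 45 weeks old, on high-fat diet from 5 weeks of age, singly housed on powdered high-fat diet and habituated to oral dosing with tap water. Grouped by day-0 food intake and body weight. Dosed orally once daily, suspended in 0.5% methylcellulose at 2 mL/kg, 2 h before dark onset, for 2 days; n = 6. Cumulative 2-day food intake is expressed relative to the vehicle group.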

Data set [8] can be described thus: AUC( 0 to 8 hrs) Sprague-Dawley rat plasma at 1 mg/kg, po administered through cassette dosing by LC/MS/MS analysis. The class given is ADME, organism-based. Details: dose 1 mg/kg, time < 8 hr, route oral. A digest of the protocol:
as §3

The nature of data set [9]: Cmax in Sprague-Dawley rat at 1 mg/kg, po administered through cassette dosing by LC/MS/MS analysis. The class given is ADME, organism-based. Details: dose 1 mg/kg, route oral. The following applies: in vivo. A digest of the protocol: as §3
A short description of data set [10]: Oral bioavailability in Sprague-Dawley rat plasma at 1 mg/kg administered through cassette dosing by LC/MS/MS analysis. The class given is ADME, organism-based. A digest of the protocol:
as §3

Data set [11] can be described thus: Tmax in Sprague-Dawley rat plasma at 1 mg/kg, po administered through cassette dosing by LC/MS/MS analysis. The data set is classed as ADME, organism-based. A digest of the protocol:
as §3

Data set [12] relates to Rattus norvegicus. As to the kind of experiment: Anorectic effect in DIO-F344/Jcl rat assessed as inhibition of food intake at 3 mg/kg, po administered 2 hrs before onset of dark period for 2 days. The class given is functional. A digest of the protocol:
as §4

A short description of data set [13]: Volume of distribution in steady state in Sprague-Dawley rat plasma at 0.1 mg/kg, iv administered through cassette dosing by LC/MS/MS analysis. The data set is classed as ADME, organism-based. The note with it: read-out: Vdss. An outline of the steps:
as §3

In data set [14] the target is T1, Melanin-concentrating hormone receptor 1. As to the kind of experiment: Antagonist activity at human MCHR1 expressed in CHO cells assessed as change in MCH(4 to 19)-stimulated Ca2+ concentration by Ca2+ mobilization assay. The data set is classed as functional, cell-based. An outline of the steps: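 CHO dhfr− cells stably transfected with human MCHR1 (clone 4), seeded at 20000 cells/well and cultured about 24 h. Loaded with Fluo4 calcium dye for 30 min at 37 °C. Test compound in 10 mM HEPES pH 7.4 buffer with 0.1% BSA added, then MCH(4–19) at 2 nM final. Fluorescence read every 2 s; inhibition rate (%) taken relative to ligand-alone and DMSO-alone wells.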
On the technique in general: Calcium flux is commonly read through the fluorescence of an indicator in the cells.

pIC50: −log10 of the molar value. Values after ≈ are worked out from the molar mass of the structure shown. Active and inactive are the calls of the source. The calls are words filed in the database; no cut-off is given here.

Melanin-concentrating hormone receptor 1 (Rattus norvegicus, UniProt P97639), sequence (P97639 whole entry): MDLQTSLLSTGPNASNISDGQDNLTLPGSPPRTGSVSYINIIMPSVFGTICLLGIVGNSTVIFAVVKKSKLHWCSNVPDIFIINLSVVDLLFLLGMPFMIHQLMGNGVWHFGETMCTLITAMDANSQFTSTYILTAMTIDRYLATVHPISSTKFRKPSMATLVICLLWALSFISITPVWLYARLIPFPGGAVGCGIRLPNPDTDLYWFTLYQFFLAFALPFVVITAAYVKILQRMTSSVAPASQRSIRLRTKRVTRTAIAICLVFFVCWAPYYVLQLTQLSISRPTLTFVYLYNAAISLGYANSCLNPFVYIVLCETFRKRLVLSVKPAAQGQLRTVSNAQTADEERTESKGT
CYP3A4, sequence (P08684 whole entry): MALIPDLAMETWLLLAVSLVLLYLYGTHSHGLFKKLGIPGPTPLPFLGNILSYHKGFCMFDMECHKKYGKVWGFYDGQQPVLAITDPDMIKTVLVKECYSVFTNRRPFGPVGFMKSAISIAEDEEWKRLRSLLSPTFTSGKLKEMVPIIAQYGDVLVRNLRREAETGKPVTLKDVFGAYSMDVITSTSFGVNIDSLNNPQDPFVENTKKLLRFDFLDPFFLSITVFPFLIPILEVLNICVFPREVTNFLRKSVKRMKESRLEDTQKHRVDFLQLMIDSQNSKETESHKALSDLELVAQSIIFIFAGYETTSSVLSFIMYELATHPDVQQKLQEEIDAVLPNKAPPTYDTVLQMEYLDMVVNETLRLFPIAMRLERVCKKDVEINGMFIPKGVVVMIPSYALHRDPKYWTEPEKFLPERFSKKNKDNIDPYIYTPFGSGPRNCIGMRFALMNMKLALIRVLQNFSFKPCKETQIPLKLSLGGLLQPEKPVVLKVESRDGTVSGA
T1 sequence (Q99705 whole entry): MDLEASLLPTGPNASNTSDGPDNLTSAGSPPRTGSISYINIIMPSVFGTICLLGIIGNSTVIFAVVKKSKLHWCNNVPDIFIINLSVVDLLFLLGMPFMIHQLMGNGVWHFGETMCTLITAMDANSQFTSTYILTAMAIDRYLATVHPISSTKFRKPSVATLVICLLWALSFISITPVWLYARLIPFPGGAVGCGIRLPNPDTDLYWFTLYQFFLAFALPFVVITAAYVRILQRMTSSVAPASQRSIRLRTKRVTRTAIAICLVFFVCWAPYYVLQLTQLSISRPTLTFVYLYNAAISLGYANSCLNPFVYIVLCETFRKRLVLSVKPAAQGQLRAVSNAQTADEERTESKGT
Cytochrome P450 3A4, sequence (P08684 whole entry): as the sequence (P08684 whole entry) above

One may read the pIC50 as the IC50 on a negative log10 scale, so that one unit is a factor of ten. Regarding `Cn1c(C2CC2)nc2ccc(-n3ccc(OCc4cc(Cl)cs4)cc3=O)cc21`, the values for the pIC50 in [1] and in [2] were 7.74 and 7.77, respectively. Besides, the activity at 30 µM at CYP3A4 is 25%.
Turning to `Cn1c(C2CC2)nc2ccc(-n3ccc(OCc4ccc(Cl)cn4)cc3=O)cc21`, the values for the pIC50 in data set [1] and in data set [2] were 7.33 and 7.14, respectively.
As for `Cn1c(C2CC2)nc2ccc(-n3ccc(OCc4cc(C(F)(F)F)cs4)cc3=O)cc21`, the values for the pIC50 in [1] and in data set [2] were 7.77 and 7.47, respectively. In addition, at CYP3A4, the activity at 30 µM amounted to 87%.
For the compound `Cn1c(C2CC2)nc2ccc(-n3ccc(OCc4ccc(Cl)cc4)cc3=O)cc21`, the pIC50 in [1] is 7.68; in data set [2], 7.46.
`Cn1c(C2CCCC2)nc2ccc(-n3ccc(OCc4ccc(F)cc4)cc3=O)cc21`: the pIC50 was 6.34 in data set [1] and 6.22 in data set [2].
The like results for `Cn1c(C2CC2)nc2ccc(-n3ccc(OCc4ccc(F)cc4)cc3=O)cc21` were, in that order, 7.55 and 7.40.
Consider `CCn1c(C2CC2)nc2ccc(-n3ccc(OCc4ccc(Cl)cc4)cc3=O)cc21`, for which the pIC50 is 7.47 in data set [1] and 7.43 in data set [2].
Turning to `Cc1c(C2CC2)nc2cnc(-n3ccc(OCc4ccc(Cl)cc4)cc3=O)cn12`, the pIC50 in data set [2] was 7.36.
On to `CC(C)CC(N(C)C)C1(c2ccc(Cl)cc2)CCC1` (stereo not drawn) [SIBUTRAMINE], for which the Activity came out at 3.1% in the data set on Rattus norvegicus [3] and 18.7% with Rattus norvegicus [4].
For `Cn1c(C2CC2)nc2ccc(-n3ccc(OCc4cccc(Cl)c4)cc3=O)cc21`, the figures for the pIC50 in data set [1] and in data set [2] were 7.14 and 7.00, respectively.
As to `Cc1c(C2CC2)nc2ccc(-n3ccc(OCc4ccc(Cl)cc4)cc3=O)nn12`, the pIC50 in data set [2] is 6.42.
For the compound `Cn1c(C2CC2)nc2ccc(-n3ccc(OCc4ccsc4)cc3=O)cc21`, the pIC50 in data set [1] was 7.54; in data set [2] it was 7.55. Also, the activity at 30 µM on CYP3A4 turned out to be 74%.
The corresponding values for `Cn1c(C2CC2)nc2ccc(-n3ccc(OCc4csc(Cl)c4)cc3=O)cc21` are 8.03, 7.85 and 44%.
Turning to `Cn1c(CC2CC2)nc2ccc(-n3ccc(OCc4ccc(F)cc4)cc3=O)cc21`, the pIC50 is 6.85 in data set [1] and 7.05 in data set [2].
The corresponding values for `Cc1nc2ccc(-n3ccc(OCc4ccc(F)cc4)cc3=O)cc2n1C` are 7.19 and 7.11.
Take `CCc1nc2ccc(-n3ccc(OCc4ccc(F)cc4)cc3=O)cc2n1C`: the pIC50 in data set [1] was 7.42; in data set [2] it was 7.32.
On to `Cn1c(C2CC2)nc2ccc(-n3ccc(OCc4csc(C(F)(F)F)c4)cc3=O)cc21`, for which the pIC50 in [1] is 7.54; in data set [2] it was 7.39. Moreover, on CYP3A4, the activity at 30 µM was determined as 96%.
In the case of `CCCc1nc2ccc(-n3ccc(OCc4ccc(F)cc4)cc3=O)cc2n1C`, the pIC50 was 7.41 in data set [1] and 7.47 in data set [2].
As for `Cn1c(C2CC2)nc2ccc(-n3ccc(OCc4ncc(Cl)cn4)cc3=O)cc21`, the values for the pIC50 in data set [1] and in data set [2] were 6.05 and less than 6.00, respectively.
`Cc1c(C2CC2)nc2ncc(-n3ccc(OCc4ccc(Cl)cc4)cc3=O)cn12` gave a pIC50 in [2] of less than 6.00.
Take `Cn1c(C2CC2)nc2ccc(-n3ccc(OCc4ccccc4Cl)cc3=O)cc21`: the pIC50 is 6.85 in [1] and 6.80 in data set [2].
The corresponding values for `Cn1c(C2CC2)nc2ccc(-n3ccc(OCc4cccs4)cc3=O)cc21` are 6.92 and 7.12.
With `Cn1c(C2CCC2)nc2ccc(-n3ccc(OCc4ccc(F)cc4)cc3=O)cc21`, the pIC50 in [1] is 6.68; in data set [2] it was 6.62.
The like results for `Cn1c(C2CC2)nc2ccc(-n3ccc(OCc4ccccc4)cc3=O)cc21` were, in that order, 7.37 and 7.35.
Turning to `Cn1c(CC(C)(C)C)nc2ccc(-n3ccc(OCc4ccc(F)cc4)cc3=O)cc21`, the pIC50 in data set [1] and in [2] was less than 6.00 each time.
With `Cc1c(C2CC2)nc2ccc(-n3ccc(OCc4ccc(Cl)cc4)cc3=O)cn12`, the “inhibition (INH)” value on Cytochrome P450 3A4 is reported as “Active”.
The term clearance denotes the volume of plasma or blood freed of the substance per unit of time. As usually defined, the solubility is how much of the substance goes into solution per volume. By AUC(0-t) is commonly meant the area under the concentration-time curve up to a stated or last time point. A word on the Cmax: it is the highest concentration seen after dosing. For orientation: bioavailability means dose-corrected exposure relative to a reference, in per cent. For orientation: Tmax means the time at which the peak concentration occurs. The compound `Cn1c(C2CC2)nc2ccc(-n3ccc(OCc4ccc(C(F)(F)F)s4)cc3=O)cc21` had a clearance in data set [5] of 4.75 mL/min/kg. In data set [6], this compound showed a solubility of 0.25 µg/mL (≈ 0.561 µM). Further, in the data set with Rattus norvegicus [7], the Activity turned out to be 20.3%. In addition, in data set [8], the AUC(0-t) at 8 h stood at 2020 ng·h/mL. Moreover, the values for the pIC50 in data set [1], in [14] and in data set [2] were 7.89, 7.74 and 7.80, respectively. This compound also gave a peak concentration (Cmax) in data set [9] of 298 ng/mL. The compound also yielded a bioavailability in data set [10] of 57%. The Tmax in [11] is 2.7 h. Also, the Activity result with Rattus norvegicus [12] was “Active”. For the same compound, in [13], the Vd was found to be 0.979 L/kg. The activity at 30 µM at CYP3A4 is 97%.
On to `CCCn1c(C2CC2)nc2ccc(-n3ccc(OCc4ccc(Cl)cc4)cc3=O)cc21`, for which the pIC50 in data set [1] is 6.96; in [2], 7.07.
